In ChEMBL document CHEMBL4346653, “A2B Adenosine Receptor Antagonists with Picomolar Potency” (J Med Chem, 2019):

Columns and labels:
[1] = biological target: T1, Adenosine receptor A1 (Homo sapiens) (UniProt P30542); test: Displacement of [3H]CCPA from recombinant human A1 adenosine receptor expressed in CHO cell membranes at 1 uM measured after 90 mins in presence of adenosine deaminase by liquid scintillation counting method relative to control
T1 sequence (whole entry): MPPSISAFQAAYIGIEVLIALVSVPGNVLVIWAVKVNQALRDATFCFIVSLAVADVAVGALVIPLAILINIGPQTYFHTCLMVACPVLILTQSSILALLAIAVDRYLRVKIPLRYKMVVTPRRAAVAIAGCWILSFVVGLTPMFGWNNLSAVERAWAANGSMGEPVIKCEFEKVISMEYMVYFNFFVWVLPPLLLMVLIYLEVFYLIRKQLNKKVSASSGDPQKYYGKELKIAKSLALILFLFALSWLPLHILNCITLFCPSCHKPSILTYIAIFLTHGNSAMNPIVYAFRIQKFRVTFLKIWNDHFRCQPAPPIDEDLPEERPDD
Outline: (§1)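 Single-point competition binding at human AR subtype membranes, each against its own tritiated radioligand. The test compound is given at 1 μM, and the result is reported as percent inhibition of radioligand binding. The radioligand-specific footnotes give n = 3.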

Adenosine receptor A3 [2] = biological target: T2, Adenosine receptor A3 (Mus musculus, UniProt Q61618); test: Displacement of [3H]NECA from recombinant mouse A3 adenosine receptor expressed in CHO cell membranes measured after 180 mins in presence of adenosine deaminase by liquid scintillation counting method
T2 sequence (Q61618 whole entry): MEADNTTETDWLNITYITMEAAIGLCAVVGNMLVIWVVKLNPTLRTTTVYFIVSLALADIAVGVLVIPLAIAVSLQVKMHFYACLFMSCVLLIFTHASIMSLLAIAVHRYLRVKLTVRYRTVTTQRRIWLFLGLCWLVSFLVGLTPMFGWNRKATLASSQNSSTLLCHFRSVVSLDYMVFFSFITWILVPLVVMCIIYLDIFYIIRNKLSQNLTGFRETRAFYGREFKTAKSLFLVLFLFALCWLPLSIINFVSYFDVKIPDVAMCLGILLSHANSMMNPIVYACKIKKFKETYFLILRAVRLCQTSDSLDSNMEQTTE

Homo sapiens [3] = species on record: Homo sapiens; test: Selectivity index, ratio of Ki for displacement of [3H]CCPA from recombinant human A1 adenosine receptor expressed in CHO cell membranes to Ki for displacement of [3H]PSB-603 from recombinant human A2B adenosine receptor expressed in CHO cell membranes
Adenosine receptor A2b = biological target: T3, Adenosine receptor A2b (Mus musculus, UniProt Q60614); test: Displacement of [3H]PSB-603 from recombinant mouse A2B adenosine receptor expressed in CHO cell membranes measured after 75 mins in presence of adenosine deaminase by liquid scintillation counting method
T3 sequence (Q60614 whole entry): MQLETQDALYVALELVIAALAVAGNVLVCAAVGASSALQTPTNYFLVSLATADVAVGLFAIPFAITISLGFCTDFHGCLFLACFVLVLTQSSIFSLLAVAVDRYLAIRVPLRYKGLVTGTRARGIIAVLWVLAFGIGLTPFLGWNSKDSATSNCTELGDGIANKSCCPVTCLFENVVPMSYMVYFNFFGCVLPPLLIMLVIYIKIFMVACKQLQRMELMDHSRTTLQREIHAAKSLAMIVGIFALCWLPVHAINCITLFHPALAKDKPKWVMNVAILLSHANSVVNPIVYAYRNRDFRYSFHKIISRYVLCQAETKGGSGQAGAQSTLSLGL

Adenosine receptor A3 [4] = biological target: T4, Adenosine receptor A3 (Homo sapiens, UniProt P0DMS8); test: Displacement of [3H]PSB-11 from recombinant human A3 adenosine receptor expressed in CHO cell membranes measured after 45 mins in presence of adenosine deaminase by liquid scintillation counting method
T4 sequence (P0DMS8 whole entry): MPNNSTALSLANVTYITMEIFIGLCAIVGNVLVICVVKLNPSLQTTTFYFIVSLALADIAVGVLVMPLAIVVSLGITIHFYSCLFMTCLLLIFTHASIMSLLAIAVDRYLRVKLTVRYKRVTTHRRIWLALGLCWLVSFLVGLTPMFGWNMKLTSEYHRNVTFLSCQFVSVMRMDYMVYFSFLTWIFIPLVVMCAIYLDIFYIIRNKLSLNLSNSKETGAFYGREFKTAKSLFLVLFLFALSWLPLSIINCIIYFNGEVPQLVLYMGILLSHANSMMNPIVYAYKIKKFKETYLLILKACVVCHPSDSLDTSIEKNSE
Outline: (§2)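 Competition binding on membranes of cells recombinantly expressing the human receptor (CHO or HEK cells), with tritiated radioligand per subtype: [3H]PSB-603 for A2B, [3H]MSX-2 for A2A, [3H]CCPA for A1, [3H]PSB-11 for A3. Ki ± SEM from n = 3, some from extrapolated curves. Weak binders are reported as % inhibition of radioligand binding at 1 μM.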

Adenosine receptor A1 [5] = biological target: T5, Adenosine receptor A1 (Homo sapiens, UniProt P30542); test: Displacement of [3H]CCPA from recombinant human A1 adenosine receptor expressed in CHO cell membranes measured after 90 mins in presence of adenosine deaminase by liquid scintillation counting method; outline: as §2
T5 sequence (P30542 whole entry): T1 sequence (whole entry)

Homo sapiens [6] = species on record: Homo sapiens; test: Selectivity index, ratio of Ki for displacement of [3H]MSX-2 from recombinant human A2A adenosine receptor expressed in CHO cell membranes to Ki for displacement of [3H]PSB-603 from recombinant human A2B adenosine receptor expressed in CHO cell membranes
[7] = biological target: T6, Adenosine receptor A3 (Mus musculus) (UniProt Q61618); test: Displacement of [3H]NECA from recombinant mouse A3 adenosine receptor expressed in CHO cell membranes at 1 uM measured after 180 mins in presence of adenosine deaminase by liquid scintillation counting method relative to control
T6 sequence (whole entry): T2 sequence (Q61618 whole entry)

Adenosine receptor A1 [8] = biological target: T7, Adenosine receptor A1 (Mus musculus, UniProt Q60612); test: Displacement of [3H]CCPA from recombinant mouse A1 adenosine receptor expressed in CHO cell membranes measured after 90 mins in presence of adenosine deaminase by liquid scintillation counting method
T7 sequence (Q60612 whole entry): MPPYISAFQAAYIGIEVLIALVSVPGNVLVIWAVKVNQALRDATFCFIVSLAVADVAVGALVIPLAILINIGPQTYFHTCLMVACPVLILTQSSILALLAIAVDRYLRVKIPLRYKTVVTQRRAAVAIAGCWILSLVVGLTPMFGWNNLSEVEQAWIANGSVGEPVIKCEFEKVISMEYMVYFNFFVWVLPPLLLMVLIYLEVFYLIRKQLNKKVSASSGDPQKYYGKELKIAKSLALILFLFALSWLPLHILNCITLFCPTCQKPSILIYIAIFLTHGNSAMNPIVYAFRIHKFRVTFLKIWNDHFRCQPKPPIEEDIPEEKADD

[9] = biological target: T8, Adenosine receptor A3 (Homo sapiens) (UniProt P0DMS8); test: Displacement of [3H]PSB-11 from recombinant human A3 adenosine receptor expressed in CHO cell membranes at 1 uM measured after 45 mins in presence of adenosine deaminase by liquid scintillation counting method relative to control; outline: as §1
T8 sequence (whole entry): T4 sequence (P0DMS8 whole entry)

Homo sapiens [10] = species on record: Homo sapiens; test: Selectivity index, ratio of Ki for displacement of [3H]PSB-11 from recombinant human A3 adenosine receptor expressed in CHO cell membranes to Ki for displacement of [3H]PSB-603 from recombinant human A2B adenosine receptor expressed in CHO cell membranes

| inhibition [1] | Ki (Adenosine receptor A3 [2]) | Ki (Adenosine receptor A2b) | Ki (Adenosine receptor A3 [4]) | Ki (Adenosine receptor A1 [5]) | inhibition [7] | Ki (Adenosine receptor A1 [8]) | inhibition [9] | Structure (SMILES) | Ratio Ki (Homo sapiens [3]) | Ratio Ki (Homo sapiens [6]) | Ratio Ki (Homo sapiens [10]) |
| --- | --- | --- | --- | --- | --- | --- | --- | --- | --- | --- | --- |
| 34% | > 1000 nM | 0.926 nM | > 1000 nM | > 1000 nM | -2% | > 300 nM | 44% | CCCn1c(=O)[nH]c2nc(-c3ccc(S(=O)(=O)N4CCN(c5cccc(F)c5)CC4)cc3)[nH]c2c1=O | > 1580 | > 1580 | > 1580 |
| 13% | > 1000 nM | 0.131 nM | > 1000 nM | > 1000 nM | 8% | > 1000 nM | 29% | CCCn1c(=O)[nH]c2nc(-c3ccc(S(=O)(=O)N4CCN(c5ccc(Br)cc5)CC4)cc3)[nH]c2c1=O | > 12000 | > 12000 | > 12000 |
| 22% | > 1000 nM | 8.34 nM | > 1000 nM | > 1000 nM | -0.833% | 1520 nM | 39% | CCCn1c(=O)c2[nH]c(-c3ccc(S(=O)(=O)N4CCN(c5ccc(Cl)cc5)CC4)cc3)nc2n(C)c1=O | > 520 | > 520 | > 520 |
